Assay results pooled from the literature.
Mode: inhibitor
HDAC6: Protein deacetylase HDAC6 (HDAC6, Homo sapiens, UniProt Q9UBN7)
Dihydroorotate dehydrogenase, mitochondrial, putative: Dihydroorotate dehydrogenase, mitochondrial, putative (Plasmodium vivax, UniProt A5K1N1)
KCNH2: Voltage-gated inwardly rectifying potassium channel KCNH2 (KCNH2, Homo sapiens, UniProt Q12809)

SMILES	target	read-out	method	pH	IC50
O=C(NO)c1cc(F)cc(OS(=O)(=O)Oc2ccccc2)c1	HDAC6	enzyme activity	fluorescence	–	77 nM
Cc1cc(Nc2nccc(C)n2)cc(-c2cnc([C@@]3(O)CC[C@H](C(=O)NCCCNC(=O)CCc4ccc5n4[B-](F)(F)[N+]4=C(c6ccc[nH]6)C=CC4=C5)C(C)(C)C3)s2)c1	Tyrosine-protein kinase SYK (SYK, Homo sapiens, UniProt P43405)	enzyme activity	radiometric	–	110 nM
Cc1cc(OS(=O)(=O)Oc2ccccc2)cc(C(=O)NO)c1	HDAC6	enzyme activity	fluorescence	–	3830 nM
Cn1nc2c(=O)n(C3CC3)ncc2c1[C@](N)(c1ccc(C(F)(F)F)c(Cl)c1)C1CC1	Dihydroorotate dehydrogenase, mitochondrial, putative	enzyme activity	absorbance	–	6.7 nM
CN(C)C(=O)CN1CCN(c2cnc3c(cc(C(=O)NCc4ccc(Cl)cc4)c(=O)n3CC(=O)N3CC(C)(F)C3)n2)C1=O	KCNH2	ion current	patch clamp	–	> 40000 nM
O=C(NO)c1cccc(OS(=O)(=O)Oc2ccc(-c3cccc(C(F)(F)F)c3)cc2)c1	HDAC6	enzyme activity	fluorescence	–	3100 nM
O=c1oc(-c2cccnc2)nc2ccccc12	Prothrombin (F2, Homo sapiens, UniProt P00734)	enzyme activity	absorbance	pH 7.4	~970 nM
CCn1cc(C)c2c(C(O)c3ccc(Cl)c(F)c3)n(C)nc2c1=O (stereo not shown)	Dihydroorotate dehydrogenase, mitochondrial, putative	enzyme activity	absorbance	–	9.8 nM
Cc1cc(OS(=O)(=O)Oc2ccc(-n3ccnc3)cc2)cc(C(=O)NO)c1	HDAC6	enzyme activity	fluorescence	–	4750 nM
COc1cc2c(cc1OC)CC(=O)N(CCCN(C)C[C@H]1Cc3cc(OC)c(OC)cc31)CC2	Potassium/sodium hyperpolarization-activated cyclic nucleotide-gated channel 1 (Homo sapiens, UniProt O60741)	ion current	–	–	5400 nM
Cc1cc(C(C)(C)C)ccc1OS(=O)(=O)Oc1cc(F)cc(C(=O)NO)c1	HDAC6	enzyme activity	fluorescence	–	3210 nM
Cn1nc2c(=O)n(C3CC3)ncc2c1[C@](O)(c1cnc(C(F)(F)F)c(Cl)c1)C(F)(F)F	Dihydroorotate dehydrogenase, mitochondrial, putative	enzyme activity	absorbance	–	17 nM
COc1cnc2c(cc(C(=O)NCc3ccc(Cl)cc3)c(=O)n2CC(=O)N2CC(C)(F)C2)n1	KCNH2	ion current	patch clamp	–	2910 nM
Cn1nc2c(=O)n(C3CC3)ccc2c1[C@](O)(c1cnc(C(F)(F)F)c(Cl)c1)C(F)(F)F	Dihydroorotate dehydrogenase, mitochondrial, putative	enzyme activity	absorbance	–	19 nM
COc1ccc2c(C(=S)N(C)CC(=O)O)cccc2c1C(F)(F)F	Aldo-keto reductase family 1 member B10 (AKR1B10, Homo sapiens, UniProt O60218)	enzyme activity	–	–	57 nM
Cn1nc2c(=O)n(C3CC3)cnc2c1[C@](O)(c1cnc(C(F)(F)F)c(Cl)c1)C(F)(F)F	Dihydroorotate dehydrogenase, mitochondrial, putative	enzyme activity	absorbance	–	23 nM
CC1(F)CN(C(=O)Cn2c(=O)c(C(=O)NCc3ccc(Cl)cc3)cc3nc(N4CCCC4=O)cnc32)C1	KCNH2	ion current	patch clamp	–	> 40000 nM
Cc1c(C(=O)OC2CC2)nn(C)c1Cc1ccc(C(F)(F)F)nc1	Dihydroorotate dehydrogenase, mitochondrial, putative	enzyme activity	absorbance	–	16 nM
O=C(NO)c1cncc(OS(=O)(=O)Oc2ccc(C(F)(F)F)cc2)c1	HDAC6	enzyme activity	fluorescence	–	147 nM
